Data set [1] deals with Staphylococcus aureus. As to the kind of experiment: Antibacterial activity against methicillin-susceptible Staphylococcus aureus. Type of data set: functional.
A further data set concerns Moraxella catarrhalis. Briefly: Antibacterial activity against Moraxella catarrhalis. It counts as functional.
Data set [2] in a line: AUC (0 to infinity) in Sprague-Dawley rat plasma at 2 x 50 mg/kg, iv. It counts as ADME, organism-based. Further details: time infinity, dose 50 mg/kg, route intravenous. Put shortly: (§1)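 Female Sprague–Dawley rats given two iv doses of 50 mg/kg. Levels measured in plasma, liver, kidney, brain, heart and lung. Cmax reported as ng/g for tissue and ng/mL for plasma; AUC(0–∞) as ng·h/mL. Half-life is the terminal elimination value.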

A short description of data set [3]: Cmax in Sprague-Dawley rat plasma at 2 x 50 mg/kg, iv. Type of data set: ADME, organism-based. Further details: dose 50 mg/kg, route intravenous. Put shortly: as §1
The nature of data set [4]: Cmax in Sprague-Dawley rat liver at 2 x 50 mg/kg, iv. Type of data set: ADME, organism-based. Further details: dose 50 mg/kg, route intravenous. Put shortly: as §1
Data set [5] relates to Staphylococcus aureus. As to the kind of experiment: Antibacterial activity against methicillin-resistant Staphylococcus aureus NRS384 infected in Swiss mouse. Type of data set: functional. In outline:
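Murine lethal systemic infection by intraperitoneal MRSA challenge. A single subcutaneous dose was given 5 min after infection.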

The test system of the next data set is Escherichia coli. As to the kind of experiment: Antibacterial activity against Escherichia coli C7 after 18 hrs by broth microdilution method. The following applies: C7, 18 h. Type of data set: functional.
Data set [6] in a line: Thermodynamic aqueous solubility of the compound in 1 to 5% of glucose. Type of data set: physicochemical. The following applies: 1 to 5% glucose in water; read-out: Therm_solubility. Put shortly: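 Solubility measured in an aqueous solution containing 20% hydroxypropyl-β-cyclodextrin together with 1–5% glucose.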
Data set [7] in a line: Cmax in Sprague-Dawley rat brain at 2 x 50 mg/kg, iv. Type of data set: ADME, organism-based. Further details: dose 50 mg/kg, route intravenous. In outline: as §1
For a further data set, the system named is Neisseria meningitidis. As to the kind of experiment: Antibacterial activity against Neisseria meningitidis. Type of data set: functional.
Data set [8] can be described thus: AUC (0 to infinity) in Sprague-Dawley rat liver at 2 x 50 mg/kg, iv. It counts as ADME, organism-based. The arrangement: time infinity, dose 50 mg/kg, route intravenous. In outline:
as §1

Data set [9] in a line: AUC (0 to infinity) in Sprague-Dawley rat heart at 2 x 50 mg/kg, iv. It counts as ADME, organism-based. The arrangement: time infinity, dose 50 mg/kg, route intravenous. Put shortly: as §1
Data set [10] concerns Staphylococcus haemolyticus. As to the kind of experiment: Antibacterial activity against methicillin-resistant Staphylococcus haemolyticus. Type of data set: functional.
Data set [11] is described as follows: Toxicity in iv dosed rat administered bid for 2 weeks. It counts as organism-based. The following applies: in vivo. Put shortly:
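Rats dosed iv twice daily for 14 days. NOAEL assessed from clinical findings and from macroscopic and microscopic examination.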

Data set [12] can be described thus: AUC (0 to infinity) in Sprague-Dawley rat lung at 2 x 50 mg/kg, iv. Type of data set: ADME, organism-based. Further details: time infinity, dose 50 mg/kg, route intravenous. In outline:
as §1

The nature of data set [13]: AUC (0 to infinity) in Sprague-Dawley rat kidney at 2 x 50 mg/kg, iv. It counts as ADME, organism-based. The arrangement: time infinity, dose 50 mg/kg, route intravenous. In outline:
as §1

For data set [14], the system named is Staphylococcus aureus. As to the kind of experiment: Antibacterial activity against methicillin-resistant Staphylococcus aureus NRS384. It counts as functional. Put shortly: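 CLSI broth microdilution: serial 2-fold dilutions from 0.06 to 64 μg/mL in cation-adjusted Mueller–Hinton broth, inoculum 5 × 10^5 CFU/mL, 35 °C for 18 h. MIC is the lowest concentration with no visible growth.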

Data set [15] in a line: Cmax in Sprague-Dawley rat kidney at 2 x 50 mg/kg, iv. Type of data set: ADME, organism-based. Further details: dose 50 mg/kg, route intravenous. Put shortly:
as §1

Values after ≈ are worked out from the molar mass of the structure shown.

With `CCc1cc(O)c(Oc2ccc(C(N)=O)cc2F)cc1F`, the MIC90 was 0.06 µg/mL (≈ 0.205 µM) in the data set with Staphylococcus aureus [1], 2 µg/mL (≈ 6.82 µM) against Moraxella catarrhalis, 0.25 µg/mL (≈ 0.852 µM) with Neisseria meningitidis and 0.5 µg/mL (≈ 1.7 µM) in data set [10]. In addition, the area under the curve AUC(0-inf) was determined as 13900 ng·h/mL in data set [2]; 105000 ng·h/mL in data set [8]; 23900 ng·h/mL in [9]; 18400 ng·h/mL in [12]; 20300 ng·h/mL in data set [13]. The peak concentration (Cmax) in [3] amounted to 30400 ng/mL; in data set [4], 51700 ng/g; in data set [7], 37800 ng/g; in data set [15] it was 63000 ng/g. In the data set on Staphylococcus aureus [5], this compound yielded a median effective dose (ED50) of 45.1 mg/kg. For the same compound, the MIC came to 0.5 µg/mL (≈ 1.7 µM) in the data set on Escherichia coli and 0.06 µg/mL (≈ 0.205 µM) with Staphylococcus aureus [14]. For the same compound, the solubility thermodynamic in data set [6] was 11.3 mg/mL (≈ 38500 µM). The compound also gave a no observed adverse effect level (NOAEL) at 336 h in data set [11] of 200 mg/kg/day.
